# Source: ChEMBL document CHEMBL4689842, “EUbOPEN Chemogenomics Library wave 1” (2021)
# Tested on: U2OS
# Experiment: Multiplex assay against U2OS
# Assay type: toxicity, cell-based
# Settings: human
# How it was run: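 Per cents of healthy-nucleus cells form the tubulin, mitochondrial-mass and membrane-permeability phenotype values. Live cells were stained at seeding with Hoechst33342, BioTracker Green Microtubule Cytoskeleton Dye, MitoTracker Red and Annexin V Alexa Fluor 680. After compound addition they were imaged on a CQ1 microscope at 37°C and 5% CO2, and CellPathfinder machine-learning gating split them into Hoechst high-intensity objects or normal cells, normal cells into healthy, pyknosed or fragmented nuclei, and pyknosed cells into mitotic or apoptotic.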
# [1] = 12 h, 1 µM, compound concentration 1 uM, replicate 1
# [2] = 12 h, 1 µM, compound concentration 1 uM, replicate 2
# [3] = 12 h, 10 µM, compound concentration 10 uM, replicate 1
# [4] = 12 h, 10 µM, compound concentration 10 uM, replicate 2
# [5] = 24 h, 1 µM, compound concentration 1 uM, replicate 1
# [6] = 24 h, 1 µM, compound concentration 1 uM, replicate 2
# [7] = 24 h, 10 µM, compound concentration 10 uM, replicate 1
# [8] = 24 h, 10 µM, compound concentration 10 uM, replicate 2
# [9] = 48 h, 1 µM, compound concentration 1 uM, replicate 1
# [10] = 48 h, 1 µM, compound concentration 1 uM, replicate 2
# [11] = 48 h, 10 µM, compound concentration 10 uM, replicate 1
# [12] = 48 h, 10 µM, compound concentration 10 uM, replicate 2
smiles,measurement,setting,value
CCc1cccc(CC)c1NC(=O)c1nn(C)c2c1CCc1cnc(Nc3ccc(C(=O)NC4CCN(C)CC4)cc3OC(F)(F)F)nc1-2,Population Apoptotic (%),[1],34%
same,Population Fragmented Nuclei (%),[1],18%
same,Population Healthy Nuclei (%),[1],60%
same,Population Hoechst High Intensity Objects (%),[1],9%
same,Population Membrane Permeable-Phenotype (%),[1],3%
same,Population Mitochondria Different-Phenotype (%),[1],22%
same,Population Mitotic Cells (%),[1],65%
same,Population Normal (%),[1],90%
same,Population Pyknosed Nuclei (%),[1],20%
same,Population Tubulin-Different-Phenotype (%),[1],12%
same,Total Cell Count,[1],191
same,Population Apoptotic (%),[2],40%
same,Population Fragmented Nuclei (%),[2],1%
same,Population Healthy Nuclei (%),[2],83%
same,Population Hoechst High Intensity Objects (%),[2],13%
same,Population Membrane Permeable-Phenotype (%),[2],5%
same,Population Mitochondria Different-Phenotype (%),[2],14%
same,Population Mitotic Cells (%),[2],60%
same,Population Normal (%),[2],86%
same,Population Pyknosed Nuclei (%),[2],15%
same,Population Tubulin-Different-Phenotype (%),[2],18%
same,Total Cell Count,[2],51
same,Population Apoptotic (%),[3],50%
same,Population Fragmented Nuclei (%),[3],18%
same,Population Healthy Nuclei (%),[3],54%
same,Population Hoechst High Intensity Objects (%),[3],5%
same,Population Membrane Permeable-Phenotype (%),[3],34%
same,Population Mitochondria Different-Phenotype (%),[3],97%
same,Population Mitotic Cells (%),[3],50%
same,Population Normal (%),[3],94%
same,Population Pyknosed Nuclei (%),[3],26%
same,Population Tubulin-Different-Phenotype (%),[3],99%
same,Total Cell Count,[3],156
same,Population Apoptotic (%),[4],46%
same,Population Fragmented Nuclei (%),[4],12%
same,Population Healthy Nuclei (%),[4],70%
same,Population Membrane Permeable-Phenotype (%),[4],15%
same,Population Mitochondria Different-Phenotype (%),[4],98%
same,Population Mitotic Cells (%),[4],53%
same,Population Pyknosed Nuclei (%),[4],17%
same,Population Tubulin-Different-Phenotype (%),[4],86%
same,Total Cell Count,[4],75
same,Population Apoptotic (%),[5],44%
same,Population Fragmented Nuclei (%),[5],15%
same,Population Healthy Nuclei (%),[5],64%
same,Population Hoechst High Intensity Objects (%),[5],7%
same,Population Membrane Permeable-Phenotype (%),[5],3%
same,Population Mitochondria Different-Phenotype (%),[5],18%
same,Population Mitotic Cells (%),[5],55%
same,Population Normal (%),[5],92%
same,Population Pyknosed Nuclei (%),[5],20%
same,Population Tubulin-Different-Phenotype (%),[5],11%
same,Total Cell Count,[5],190
same,Population Apoptotic (%),[6],37%
same,Population Fragmented Nuclei (%),[6],7%
same,Population Healthy Nuclei (%),[6],81%
same,Population Hoechst High Intensity Objects (%),[6],10%
same,Population Membrane Permeable-Phenotype (%),[6],5%
same,Population Mitochondria Different-Phenotype (%),[6],12%
same,Population Mitotic Cells (%),[6],62%
same,Population Normal (%),[6],89%
same,Population Pyknosed Nuclei (%),[6],11%
same,Population Tubulin-Different-Phenotype (%),[6],19%
same,Total Cell Count,[6],53
same,Population Apoptotic (%),[7],56%
same,Population Fragmented Nuclei (%),[7],20%
same,Population Healthy Nuclei (%),[7],48%
same,Population Hoechst High Intensity Objects (%),[7],5%
same,Population Membrane Permeable-Phenotype (%),[7],40%
same,Population Mitochondria Different-Phenotype (%),[7],100%
same,Population Mitotic Cells (%),[7],43%
same,Population Normal (%),[7],94%
same,Population Pyknosed Nuclei (%),[7],30%
same,Population Tubulin-Different-Phenotype (%),[7],97%
same,Total Cell Count,[7],156
same,Population Apoptotic (%),[8],50%
same,Population Fragmented Nuclei (%),[8],15%
same,Population Healthy Nuclei (%),[8],63%
same,Population Hoechst High Intensity Objects (%),[8],2%
same,Population Membrane Permeable-Phenotype (%),[8],26%
same,Population Mitochondria Different-Phenotype (%),[8],91%
same,Population Mitotic Cells (%),[8],50%
same,Population Normal (%),[8],97%
same,Population Pyknosed Nuclei (%),[8],20%
same,Population Tubulin-Different-Phenotype (%),[8],73%
same,Total Cell Count,[8],77
same,Population Apoptotic (%),[9],46%
same,Population Fragmented Nuclei (%),[9],19%
same,Population Healthy Nuclei (%),[9],54%
same,Population Hoechst High Intensity Objects (%),[9],9%
same,Population Membrane Permeable-Phenotype (%),[9],5%
same,Population Mitochondria Different-Phenotype (%),[9],18%
same,Population Mitotic Cells (%),[9],53%
same,Population Normal (%),[9],90%
same,Population Pyknosed Nuclei (%),[9],25%
same,Population Tubulin-Different-Phenotype (%),[9],17%
same,Total Cell Count,[9],179
same,Population Apoptotic (%),[10],9%
same,Population Fragmented Nuclei (%),[10],16%
same,Population Healthy Nuclei (%),[10],72%
same,Population Hoechst High Intensity Objects (%),[10],4%
same,Population Membrane Permeable-Phenotype (%),[10],7%
same,Population Mitochondria Different-Phenotype (%),[10],19%
same,Population Mitotic Cells (%),[10],90%
same,Population Normal (%),[10],95%
same,Population Pyknosed Nuclei (%),[10],11%
same,Population Tubulin-Different-Phenotype (%),[10],23%
same,Total Cell Count,[10],49
same,Population Apoptotic (%),[11],57%
same,Population Fragmented Nuclei (%),[11],27%
same,Population Healthy Nuclei (%),[11],34%
same,Population Hoechst High Intensity Objects (%),[11],5%
same,Population Membrane Permeable-Phenotype (%),[11],57%
same,Population Mitochondria Different-Phenotype (%),[11],95%
same,Population Mitotic Cells (%),[11],42%
same,Population Normal (%),[11],94%
same,Population Pyknosed Nuclei (%),[11],38%
same,Population Tubulin-Different-Phenotype (%),[11],98%
same,Total Cell Count,[11],188
same,Population Apoptotic (%),[12],44%
same,Population Fragmented Nuclei (%),[12],11%
same,Population Healthy Nuclei (%),[12],51%
same,Population Membrane Permeable-Phenotype (%),[12],35%
same,Population Mitochondria Different-Phenotype (%),[12],86%
same,Population Mitotic Cells (%),[12],55%
same,Population Pyknosed Nuclei (%),[12],37%
same,Population Tubulin-Different-Phenotype (%),[12],64%
same,Total Cell Count,[12],97
